Calls of active or inactive are those of the source. The calls are words filed in the database; no cut-off is given here.
How the values were obtained:
Mus musculus [1] = test: Toxicity in NOD/SCID mouse xenografted with human CRC240 cells assessed as change in body weight at 1 mg/kg, po administered 11 days and measured on day 4, 8 during compound dosing and day 11 post last dose; format: organism-based; details: in vivo, 264 h
In short: (§1)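 Minced CRC240 PDX tissue (150 mg/ml in PBS, 200 μl) implanted in flanks of NOD/SCID mice. At about 100 mm3 tumours, mice randomized and dosed orally once daily for 11 days. Vehicle: 10% 1-methyl-2-pyrrolidinone/90% PEG300, with dosing suspensions or solutions at […] or 0.2 mg/ml. Tumour size and body weight recorded on days 0, 4, 8 and 11. n = 3, two-tailed t-test versus vehicle.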

Homo sapiens [2] = species on record: Homo sapiens; test: Inhibition of Wnt/beta-catenin signaling pathway in human SW480 cells cytosol lysate harboring APC mutation assessed as reduction in beta-catenin protein expression at 5 uM after 18 hrs by Western blot analysis; format: cell-based
In short: (§2)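 CCRC240, HCT116 or SW480 cells were grown to 50–70% confluency and exposed 18 h to 5 μM compound in DMSO. Whole-cell lysates were blotted for c-Myc, cyclin D1 and survivin. Hypotonic cytosolic fractions, syringe-dispersed and centrifuged 120 min, were blotted for β-catenin and Axin2. β-Actin served as loading control.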

Mus musculus [3] = test: Dose normalized AUC (0 to infinity) in NOD/SCID mouse at 1 mg/kg, po by LC-MS/MS-based compartmental first order extravascular input, first order elimination analysis; format: ADME, organism-based; details: in vivo
SW480 = test: Antiproliferative activity against human SW480 cells after 72 hrs by colorimetric MTS assay; format: functional, cell-based; details: SW480, 72 h
In short: (§3)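 Cells plated at 5000 per well in their own media (Leibovitz's for SW948; McCoy's 5A for HT-29/HCT116; MEM for SW480; RPMI for CRC240/DLD-1) with 10% FBS. Exposed 72 h to compound, 0.001–10 μM or 0.04–10 μM, then colorimetric MTS read-out. […] CRC240 is a patient-derived xenograft line.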

Homo sapiens [4] = species on record: Homo sapiens; test: Inhibition of Wnt/beta-catenin signaling pathway in human HCT116 whole cell lysate harboring beta-catenin mutation assessed as reduction in cyclin D1 protein expression at 5 uM after 18 hrs by Western blot analysis; in short: as §2
Mus musculus [5] = test: Dose normalized AUC (0 to infinity) in NOD/SCID mouse at 1 mg/kg, po by LC-MS/MS-based non-compartmental extravascular input analysis; format: ADME, organism-based; details: in vivo
[6] = Antiproliferative activity against human CRC240 cells after 72 hrs by colorimetric MTS assay; format: functional, cell-based; in short: as §3
[7] = AUC (0 to 72 hrs) in NOD/SCID mouse at 1 mg/kg, po by LC-MS/MS-based non-compartmental extravascular input analysis; format: ADME, organism-based; design: dose 1 mg/kg, time < 72 hr, route oral; details: in vivo
Mus musculus [8] = test: Time at which plasma concentration stays above in vitro IC50 for inhibition of Wnt3A-stimulated Wnt/beta-catenin pathway in HEK293 cells in NOD/SCID mouse at 1 mg/kg, po by LC-MS/MS analysis; format: organism-based; details: in vivo
In short: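 NOD/SCID mice (n = 4) received a single oral dose of 1 mg/kg from a 0.2 mg/mL solution in 10% NMP/90% PEG300. Serial tail-vein blood was taken from pre-dose to 72 h and plasma kept at −80 °C. Samples were extracted with ethyl acetate against an internal standard and run on LC/MS/MS (MRM 405.8/218.9). The calibration range was 2.4–1000 ng/mL in plasma.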

CCD-841CoN = test: Stimulation of mitochondrial respiration in human CCD-841-CoN cells assessed as increase in oxygen consumption rate at 1 uM under basal conditions by polarographic analysis
Homo sapiens [9] = test: Antitumor activity against human CRC240 cells xenografted in NOD/SCID mouse at 1 mg/kg, po administered 11 days and measured on day 4, 8 during compound dosing and day 11 post last dose; format: functional, organism-based; in short: as §1
DLD-1 = test: Antiproliferative activity against human DLD1 cells after 72 hrs by colorimetric MTS assay; format: functional, cell-based; details: DLD-1, 72 h; in short: as §3
Homo sapiens [10] = species on record: Homo sapiens; test: Inhibition of Wnt/beta-catenin signaling pathway in human SW480 whole cell lysate harboring APC mutation assessed as reduction in survivin protein expression at 5 uM after 18 hrs by Western blot analysis; in short: as §2
HCT-116 = test: Antiproliferative activity against human HCT116 cells after 72 hrs by colorimetric MTS assay; format: functional, cell-based; details: HCT-116, 72 h; in short: as §3
Homo sapiens [11] = species on record: Homo sapiens; test: Inhibition of Wnt/beta-catenin signaling pathway in human CRC240 whole cell lysate assessed as reduction in c-Myc protein expression at 5 uM after 18 hrs by Western blot analysis; in short: as §2
Mus musculus [12] = test: In vivo inhibition of Wnt/beta-catenin signaling pathway in NOD/SCID mouse xenografted with human CRC240 cells assessed as reduction in Axin2 protein expression at 1 mg/kg, po administered 11 days by Western blot method; format: functional, organism-based
In short: (§4)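 CRC240 PDX tumours were taken from NOD/SCID mice the day after 11 days of once-daily oral dosing (1 mg/kg, in 10% NMP/90% PEG300). Tumours were lysed in RIPA buffer and immunoblotted for Axin2, survivin and c-Myc. Bands were normalized to β-actin, n = 3, two-tailed t-test versus vehicle.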

Mus musculus [13] = test: In vivo inhibition of Wnt/beta-catenin signaling pathway in NOD/SCID mouse xenografted with human CRC240 cells assessed as reduction in c-Myc protein expression at 1 mg/kg, po administered 11 days by Western blot method; format: functional, organism-based; in short: as §4
Mus musculus [14] = test: Apparent volume of distribution in NOD/SCID mouse at 1 mg/kg, po by LC-MS/MS-based non-compartmental extravascular input analysis; format: ADME, organism-based; details: in vivo
[15] = Inhibition of Wnt3A-stimulated Wnt/beta-catenin pathway in HEK293 cells transfected with p8xTOPFlash, Renilla luciferase plasmid pRL-TK and pLKO.1 after 6 hrs by Dual topflash luciferase reporter assay; format: cell-based; details: Homo sapiens, HEK293, 6 h
In short: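 HEK293 cells stably carrying p8xTOPFlash, pRL-TK and pLKO.1 were grown overnight to confluence in MEM/10% FBS with 1 μg/ml puromycin. Wnt-3A conditioned medium (from L Wnt-3A cells) containing compound (0.04–10 μM) or DMSO was added for 6 h. Dual-luciferase was read, with the Wnt3A+DMSO signal set as 100%.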

Homo sapiens [16] = species on record: Homo sapiens; test: Inhibition of Wnt/beta-catenin signaling pathway in human CRC240 cells cytosol lysate assessed as reduction in beta-catenin protein expression at 5 uM after 18 hrs by Western blot analysis; format: cell-based; in short: as §2

AUC/dose (Mus musculus [3]): 16.3 µg·h/mL
IC50 (SW480): 0.33 µM
inhibition (Homo sapiens [4]): Active
AUC/dose (Mus musculus [5]): 16.9 µg·h/mL
AUC(0-t) at 72 h [7]: 16800 ng·h/mL
Time (Mus musculus [8]): 24 h
IC50 (DLD-1): 0.36 µM
IC50 (HCT-116): 0.28 µM
inhibition (Homo sapiens [11]): Active
Vz (Mus musculus [14]): 0.8 L/kg
IC50 [15]: 0.19 µM
Structure (SMILES): O=C(Nc1ccc(C(F)(F)F)cc1)c1cc(Cl)cc2nc(C(F)(F)F)[nH]c12
Activity (Mus musculus [1]): Non-Toxic
inhibition (Homo sapiens [2]): Active
IC50 [6]: 0.32 µM
Activity (CCD-841CoN): Active
Activity (Homo sapiens [9]): Active
inhibition (Homo sapiens [10]): Active
inhibition (Mus musculus [12]): Active
inhibition (Mus musculus [13]): Active
inhibition (Homo sapiens [16]): Active
